Reference: ChEMBL document CHEMBL1126017, “Phenylalkyl isothiocyanate-cysteine conjugates as glutathione S-transferase stimulating agents” (J Med Chem, 1992)

Columns and labels:
[1] = molecular target: T1, Glutathione S-transferase Mu 1 (Mus musculus) (UniProt P10649); assay: Ratio of glutathione S-transferase activity in tested (cottonseed oil alone + compound) to that of control (cottonseed oil alone); type: functional
T1 sequence (whole entry): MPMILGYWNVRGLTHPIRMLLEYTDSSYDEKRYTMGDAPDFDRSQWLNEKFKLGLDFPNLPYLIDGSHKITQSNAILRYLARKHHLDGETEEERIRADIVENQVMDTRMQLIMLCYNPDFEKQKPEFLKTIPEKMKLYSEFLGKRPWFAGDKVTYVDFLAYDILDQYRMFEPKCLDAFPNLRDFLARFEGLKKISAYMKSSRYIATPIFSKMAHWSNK
In short: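 Ratio of cytosolic GST specific activity (CDNB substrate, 340 nm, 30 °C) in each tissue of gavaged female A/J mice to that of cottonseed oil-only controls (test/control).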

[2] = test system: glutathione S-transferase (Mus musculus); assay: Induction of increased cytosolic glutathione S-transferase activity in lung of A/J mice treated with 3 doses of 0.04 mM compound (dissolved in 0.3 mL of cottonseed oil) for 2 days
[3] = test system: glutathione S-transferase (Mus musculus); assay: Induction of increased cytosolic glutathione S-transferase activity in lung of A/J mice treated with 3 doses of 0.10 mM compound (dissolved in 0.3 mL of cottonseed oil) for 2 days
[4] = test system: glutathione S-transferase (Mus musculus); assay: Induction of increased cytosolic glutathione S-transferase activity in liver of A/J mice treated with 3 doses of 0.10 mM compound (dissolved in 0.3 mL of cottonseed oil) for 2 days
[5] = test system: glutathione S-transferase (Mus musculus); assay: Induction of increased cytosolic glutathione S-transferase activity in liver of A/J mice treated with 3 doses of 0.04 mM compound (dissolved in 0.3 mL of cottonseed oil) for 2 days
[6] = test system: glutathione S-transferase (Mus musculus); assay: Induction of increased cytosolic glutathione S-transferase activity in bladder of A/J mice treated with 3 doses of 0.04 mM compound (dissolved in 0.3 mL of cottonseed oil) for 2 days; details: Urinary bladder
[7] = test system: glutathione S-transferase (Mus musculus); assay: Induction of increased cytosolic glutathione S-transferase activity in forestomach of A/J mice treated with 3 doses of 0.04 mM compound (dissolved in 0.3 mL of cottonseed oil) for 2 days; details: Stomach
[8] = test system: glutathione S-transferase (Mus musculus); assay: Induction of increased cytosolic glutathione S-transferase activity in forestomach of A/J mice treated with 3 doses of 0.10 mM compound (dissolved in 0.3 mL of cottonseed oil) for 2 days; details: Stomach
[9] = test system: glutathione S-transferase (Mus musculus); assay: Induction of increased cytosolic glutathione S-transferase activity in large bowel mucosa of A/J mice treated with 3 doses of 0.04 mM compound (dissolved in 0.3 mL of cottonseed oil) for 2 days
[10] = test system: glutathione S-transferase (Mus musculus); assay: Induction of increased cytosolic glutathione S-transferase activity in large bowel mucosa of A/J mice treated with 3 doses of 0.10 mM compound (dissolved in 0.3 mL of cottonseed oil) for 2 days
[11] = test system: glutathione S-transferase (Mus musculus); assay: Induction of increased cytosolic glutathione S-transferase activity in small bowel mucosa of A/J mice treated with 3 doses of 0.04 mM compound (dissolved in 0.3 mL of cottonseed oil) for 2 days
[12] = test system: glutathione S-transferase (Mus musculus); assay: Induction of increased cytosolic glutathione S-transferase activity in small bowel mucosa of A/J mice treated with 3 doses of 0.10 mM compound (dissolved in 0.3 mL of cottonseed oil) for 2 days

Ratio [1]: 1.11 [middle of 11 runs]
Activity (uM min-1 (mg of protein)-1) [2]: 0.31
Activity (uM min-1 (mg of protein)-1) [3]: 0.29
Activity (uM min-1 (mg of protein)-1) [4]: 1.35
Activity (uM min-1 (mg of protein)-1) [5]: 1.2
Activity (uM min-1 (mg of protein)-1) [6]: 6.16
Activity (uM min-1 (mg of protein)-1) [7]: 0.86
Activity (uM min-1 (mg of protein)-1) [8]: 0.92
Activity (uM min-1 (mg of protein)-1) [9]: 0.26
Activity (uM min-1 (mg of protein)-1) [10]: 0.38
Activity (uM min-1 (mg of protein)-1) [11]: 0.49
Activity (uM min-1 (mg of protein)-1) [12]: 0.69
SMILES: NC(CS/C(S)=N/CCCc1ccccc1)C(=O)O (configuration not stated)
